ChEMBL document CHEMBL1126169, “8-Polycycloalkyl-1,3-dipropylxanthines as potent and selective antagonists for A1-adenosine receptors” (J Med Chem, 1992)

Legend:
Adenosine receptor A1 [1] = molecular target: T1, Adenosine receptor A1 (Cavia porcellus, UniProt P47745); assay: Inhibition of N6-[3H]cyclohexyladenosine binding to guinea pig forebrain membrane Adenosine A1 receptor
T1 sequence (P47745 whole entry): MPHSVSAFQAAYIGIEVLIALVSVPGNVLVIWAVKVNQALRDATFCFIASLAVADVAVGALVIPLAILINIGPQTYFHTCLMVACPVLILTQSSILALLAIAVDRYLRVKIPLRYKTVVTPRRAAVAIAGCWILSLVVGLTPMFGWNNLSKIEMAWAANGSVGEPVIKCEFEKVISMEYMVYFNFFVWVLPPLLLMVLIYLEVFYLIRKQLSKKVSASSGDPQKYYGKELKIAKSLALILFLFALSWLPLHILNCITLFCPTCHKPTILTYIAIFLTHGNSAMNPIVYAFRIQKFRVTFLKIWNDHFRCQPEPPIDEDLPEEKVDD

Adenosine receptor A1 [2] = molecular target: T1, Adenosine receptor A1; assay: Binding affinity against adenosine A1 receptor using N6-[3H]cyclohexyladenosine as radioligand in guinea pig forebrain membranes; assay type: cell membranes, Brain membranes
Adenosine A2 receptor [3] = molecular target: T2, Adenosine A2 receptor (Rattus norvegicus, UniProt P29276+P30543); assay: Binding affinity against adenosine A2 receptor using N-[3H]-ethyladenosin-5''-uronamide as radioligand in rat striatal membranes.; assay type: cell membranes
[4] = molecular target: Adenosine receptor A1 (Rattus norvegicus) (UniProt P25099); assay: Binding affinity against adenosine A1 receptor using N6-[3H]cyclohexyladenosine as radioligand in rat brain membranes
Adenosine receptor A1 [5] = molecular target: T1, Adenosine receptor A1; assay: Binding affinity against Adenosine A1 receptor using N6-[3H]cyclohexyladenosine in guinea pig forebrain membranes; assay type: cell membranes, Brain membranes
Outline: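 Guinea pig forebrain membranes in 50 mM Tris-HCl pH 7.7, pretreated with adenosine deaminase (2.0 units/mL, 30 min, 37 °C), 10 mg tissue per tube. Incubated with 1.1 nM [3H]cyclohexyladenosine, final DMSO <0.9%, for 90 min at 25 °C, then GF/C filtration and scintillation counting. Nonspecific binding defined with 10 µM R-PIA.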

Adenosine A2 receptor [6] = molecular target: T2, Adenosine A2 receptor; assay: Binding affinity against Adenosine A2 receptor using N-[3H]-ethyladenosin-5''-uronamide in rat striatal membranes; assay type: cell membranes, Striatum, Membrane
Adenosine receptor A1 [7] = molecular target: T3, Adenosine receptor A1 (Rattus norvegicus, UniProt P25099); assay: Binding affinity against Adenosine A1 receptor using N6-[3H]cyclohexyladenosine in rat brain membranes; assay type: cell membranes
T3 sequence (P25099 whole entry): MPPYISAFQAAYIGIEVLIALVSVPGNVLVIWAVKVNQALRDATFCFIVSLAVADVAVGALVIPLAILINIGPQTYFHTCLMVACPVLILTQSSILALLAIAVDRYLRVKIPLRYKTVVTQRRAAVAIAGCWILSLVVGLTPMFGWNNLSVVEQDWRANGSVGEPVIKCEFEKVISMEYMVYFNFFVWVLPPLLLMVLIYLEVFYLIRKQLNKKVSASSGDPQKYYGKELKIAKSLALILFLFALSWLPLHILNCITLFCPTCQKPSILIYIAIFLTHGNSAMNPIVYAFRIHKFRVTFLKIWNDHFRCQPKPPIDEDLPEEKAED
Outline: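 Rat forebrain membranes were prepared like the guinea pig tissue. Tissue was homogenized in ice-cold 50 mM Tris-HCl pH 7.7, centrifuged at 50000g and washed. It was treated with ADA (2.0 units/mL) for 30 min at 37 °C, then used at 10 mg tissue/mL. Duplicate curves used five or more concentrations; IC50 from logit-log plots was converted to Ki by Cheng-Prusoff.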

[8] = Binding affinity against adenylate cyclase using N-[3H]-ethyl adenosine-5-uronamide as radioligand in human platelet membranes; assay type: cell membranes
[9] = Inhibitory activity against adenylate cyclase using (R)-N6-(2-[3H]-phenyl-1-methylethyladenosine as radioligand in rat adipocytes; assay type: cell-based
Adenosine receptor A1 [10] = molecular target: T1, Adenosine receptor A1; assay: Binding affinity against Adenosine A1 receptor using N6-[3H]cyclohexyladenosine in guinea pig membranes; assay type: cell membranes

SMILES | Ki (Adenosine receptor A1 [2]) | Ki (Adenosine A2 receptor [3]) | other results
CC[C@H](C)Nc1ncnc2c1ncn2C1O[C@H](CO)[C@@H](O)[C@H]1O (single isomer, unassigned) | – | – | Ki (Adenosine receptor A1 [1]): 0.8 nM
CCCn1c(=O)c2nc([C@@H]3CC4CCC3C4)[nH]c2n(CCC)c1=O (some centres not stated) | 3.8 nM | 440 nM | –
CCCCn1c(=O)c2nc(C34CC5CC(CC3C5)C4)[nH]c2n(CCCC)c1=O | 10 nM | – | –
CCC(C)(C)Nc1ncnc2c1ncn2C1O[C@H](CO)[C@@H](O)[C@H]1O (some centres not stated) | – | – | Ki (Adenosine receptor A1 [1]): 16 nM
Cn1c(=O)c2[nH]c(C34CC5CC(CC3C5)C4)nc2n(C)c1=O | 41 nM | – | –
CCCn1c(=O)c2nc(-c3cccs3)[nH]c2n(CCC)c1=O | 210 nM | 1900 nM | –
OC[C@H]1OC(n2cnc3c(NCC4CC4)ncnc32)[C@H](O)[C@@H]1O (some centres not stated) | – | – | Ki [4]: 0.75 nM
CCCn1c(=O)c2nc(-c3csc(C)n3)[nH]c2n(CCC)c1=O | 410 nM | 2300 nM | –
CCCn1c(=O)c2nc(C3(C)CCCCC3)[nH]c2n(CCC)c1=O | 11 nM | 1200 nM | –
CCCn1c(=O)c2nc(-c3cc(S(=O)(=O)[O-])co3)[nH]c2n(CCC)c1=O.[K+] | – | – | Ki (Adenosine receptor A1 [5]): > 10000 nM; Ki (Adenosine A2 receptor [6]): > 10000 nM
CCCn1c(=O)c2nc(C(C)(C)C)[nH]c2n(CCC)c1=O | 31 nM | 2300 nM | –
CC1(Nc2ncnc3c2ncn3C2O[C@H](CO)[C@@H](O)[C@H]2O)CCCCC1 (some centres not stated) | – | – | Ki [4]: 70 nM
OC[C@H]1O[C@@H](n2cnc3c(NC4CC5CCC4C5)ncnc32)[C@H](O)[C@@H]1O (some centres not stated) | – | – | Ki (Adenosine receptor A1 [1]): 0.7 nM; Ki (Adenosine receptor A1 [7]): 0.91 nM
CCCn1c(=O)c2nc(CC(C)(C)C)[nH]c2n(CCC)c1=O | 49 nM | 6000 nM | –
CCCn1c(=O)c2nc(CC34C[C@H]5C[C@@H](C3)C[C@@H](C4)C5)[nH]c2n(CCC)c1=O | 880 nM | > 100000 nM | –
CCCn1c(=O)c2nc(CC3CC3)[nH]c2n(CCC)c1=O | 120 nM | 1200 nM | –
CCCn1c(=O)c2nc(-c3cc4ccccc4n3C)[nH]c2n(CCC)c1=O | > 100000 nM | > 100000 nM | –
CCCn1c(=O)c2nc(-c3ccco3)[nH]c2n(CCC)c1=O | 560 nM | 530 nM | –
Cn1c(=O)c2[nH]cnc2n(C)c1=O | – | – | Kb [8]: 5700 nM; Kb [9]: 4800 nM
CCCn1c(=O)c2[nH]c(C34C[C@H]5C[C@@H](C3)C[C@@H](C4)C5)nc2n(CCC)c1=O | 13 nM | – | –
CCCn1c(=O)c2nc(C3C(C)(C)CCC3(C)C)[nH]c2n(CCC)c1=O | – | > 100000 nM | –
CCCn1c(=O)c2nc(C3CCC4CCCC43)[nH]c2n(CCC)c1=O (configuration not stated) | 3.5 nM | 330 nM | Ki (Adenosine receptor A1 [1]): 5.6 nM; Ki (Adenosine A2 receptor [6]): 560 nM

SMILES | Ki (Adenosine receptor A1 [2]) | Ki (Adenosine A2 receptor [3]) | other results
CCCn1c(=O)[nH]c(=O)c2[nH]c(C34CC5CC(CC3C5)C4)nc21 | – | – | Ki (Adenosine receptor A1 [1]): 370 nM; Ki (Adenosine A2 receptor [6]): > 100000 nM
Cn1c(=O)c2c(ncn2C)n(C)c1=O [CAFFEINE] | 100000 nM | – | –
CCCn1c(=O)c2[nH]c(C[C@H]3CC4CCC3C4)nc2n(CCC)c1=O (some centres not stated) | 80 nM | – | –
CCCn1c(=O)c2nc(-c3nn[nH]n3)[nH]c2n(CCC)c1=O | > 10000 nM | > 100000 nM | –
CCCn1c(=O)c2nc[nH]c2n(CCC)c1=O | – | – | Ki (Adenosine receptor A1 [1]): 1400 nM; Ki (Adenosine receptor A1 [10]): 1000 nM; Kb [9]: 940 nM
CCCn1c(=O)c2nc(-c3cc4ccccc4s3)[nH]c2n(CCC)c1=O | > 100000 nM | > 100000 nM | –
CCCn1c(=O)c2nc(C(C)(C)CCC)[nH]c2n(CCC)c1=O | 25 nM | 2200 nM | –
CCCn1c(=O)c2nc(C(C)(C)CC)[nH]c2n(CCC)c1=O | 23 nM | 1000 nM | –
CCCn1c(=O)c2nc(C3c4ccccc4-c4ccccc43)[nH]c2n(CCC)c1=O | – | – | Ki (Adenosine receptor A1 [5]): 2900 nM; Ki (Adenosine A2 receptor [6]): > 100000 nM
CCC(CC)Nc1ncnc2c1ncn2C1O[C@H](CO)[C@@H](O)[C@H]1O (some centres not stated) | – | – | Ki [4]: 0.75 nM
CCCn1c(=O)c2nc(-c3cnns3)[nH]c2n(CCC)c1=O | – | – | Ki (Adenosine receptor A1 [5]): 4400 nM; Ki (Adenosine A2 receptor [6]): > 10000 nM
OC[C@H]1OC(n2cnc3c(NC(C4CC4)C4CC4)ncnc32)[C@H](O)[C@@H]1O (some centres not stated) | – | – | Ki (Adenosine receptor A1 [1]): 0.75 nM
CCCn1c(=O)c2nc(C(O)(CC)CC)[nH]c2n(CCC)c1=O | 170 nM | 12000 nM | –
CCCn1c(=O)c2nc(-c3cccn3C)[nH]c2n(CCC)c1=O | 140 nM | 6000 nM | –
CCCn1c(=O)c2nc(-c3cc4ccccc4o3)[nH]c2n(CCC)c1=O | > 10000 nM | 1200 nM | –
CCCn1c(=O)c2nc(C3Cc4ccccc4C3)[nH]c2n(CCC)c1=O | 220 nM | 1700 nM | –
CCCn1c(=O)c2nc([C@H]3CC4C=CC3C4)[nH]c2n(CCC)c1=O (some centres not stated) | 3.4 nM | 210 nM | –
CCCn1c(=O)c2nc([C@@H]3CC4C=CC3C4)[nH]c2n(CCC)c1=O (some centres not stated) | 4.3 nM | 480 nM | –
CCCn1c(=O)c2nc(C(C)(O)CC)[nH]c2n(CCC)c1=O (configuration not stated) | 240 nM | 21000 nM | –
CCCn1c(=O)c2nc(C3CC4CCC3C4)[nH]c2n(CCC)c1=O (configuration not stated) | – | – | Ki (Adenosine receptor A1 [1]): 4.4 nM
CC[C@@H](C)Nc1ncnc2c1ncn2[C@@H]1O[C@H](CO)[C@@H](O)[C@H]1O | – | – | Ki (Adenosine receptor A1 [1]): 1.3 nM
CC(C)Cn1c(=O)n(C)c(=O)c2[nH]c(C34CC5CC(CC3C5)C4)nc21 | – | – | Ki (Adenosine receptor A1 [1]): 15 nM

More lines, main results first:

Ki (Adenosine receptor A1 [2]) | Ki (Adenosine A2 receptor [3]) | SMILES | other results
20 nM | – | CC(C)(C)Nc1ncnc2c1ncn2C1O[C@H](CO)[C@@H](O)[C@H]1O (some centres not stated) | –
73 nM | – | OC[C@H]1OC(n2cnc3c(NC45C[C@H]6C[C@@H](C4)C[C@@H](C5)C6)ncnc32)[C@H](O)[C@@H]1O (some centres not stated) | –
1.9 nM | – | CC(C)Nc1ncnc2c1ncn2[C@@H]1O[C@H](CO)[C@@H](O)[C@H]1O | –
– | > 10000 nM | CCCn1c(=O)c2nc(-c3cnsn3)[nH]c2n(CCC)c1=O | –
17 nM | – | CC(C)(C)CNc1ncnc2c1ncn2C1O[C@H](CO)[C@@H](O)[C@H]1O (some centres not stated) | –
3.3 nM | – | CCCC(CCC)Nc1ncnc2c1ncn2C1O[C@H](CO)[C@@H](O)[C@H]1O (some centres not stated) | –
